Calls of active or inactive are those of the source. No cut-off for these calls is given here.
Key:
[1] = molecular target: Nucleotide-binding oligomerization domain-containing protein 2 (Homo sapiens, UniProt Q9HC29); test: Inhibition of human NOD2 expressed in HEK293 cells assessed as suppression of MDP-stimulated ERK phosphorylation preincubated for 1 hr followed by MDP stimulation measured after 1 hr by Western blot analysis
[2] = molecular target: T1, Nucleotide-binding oligomerization domain-containing protein 1 (Homo sapiens) (UniProt Q9Y239); test: Inhibition of NOD1 in human THP1 cells assessed as suppression of C12-iE-DAP-stimulated RIP2 phosphorylation at 1 to 10 uM preincubated for 1 hr followed by C12-iE-DAP stimulation after 45 mins by Western blot analysis; format: cell-based
T1 sequence (whole entry): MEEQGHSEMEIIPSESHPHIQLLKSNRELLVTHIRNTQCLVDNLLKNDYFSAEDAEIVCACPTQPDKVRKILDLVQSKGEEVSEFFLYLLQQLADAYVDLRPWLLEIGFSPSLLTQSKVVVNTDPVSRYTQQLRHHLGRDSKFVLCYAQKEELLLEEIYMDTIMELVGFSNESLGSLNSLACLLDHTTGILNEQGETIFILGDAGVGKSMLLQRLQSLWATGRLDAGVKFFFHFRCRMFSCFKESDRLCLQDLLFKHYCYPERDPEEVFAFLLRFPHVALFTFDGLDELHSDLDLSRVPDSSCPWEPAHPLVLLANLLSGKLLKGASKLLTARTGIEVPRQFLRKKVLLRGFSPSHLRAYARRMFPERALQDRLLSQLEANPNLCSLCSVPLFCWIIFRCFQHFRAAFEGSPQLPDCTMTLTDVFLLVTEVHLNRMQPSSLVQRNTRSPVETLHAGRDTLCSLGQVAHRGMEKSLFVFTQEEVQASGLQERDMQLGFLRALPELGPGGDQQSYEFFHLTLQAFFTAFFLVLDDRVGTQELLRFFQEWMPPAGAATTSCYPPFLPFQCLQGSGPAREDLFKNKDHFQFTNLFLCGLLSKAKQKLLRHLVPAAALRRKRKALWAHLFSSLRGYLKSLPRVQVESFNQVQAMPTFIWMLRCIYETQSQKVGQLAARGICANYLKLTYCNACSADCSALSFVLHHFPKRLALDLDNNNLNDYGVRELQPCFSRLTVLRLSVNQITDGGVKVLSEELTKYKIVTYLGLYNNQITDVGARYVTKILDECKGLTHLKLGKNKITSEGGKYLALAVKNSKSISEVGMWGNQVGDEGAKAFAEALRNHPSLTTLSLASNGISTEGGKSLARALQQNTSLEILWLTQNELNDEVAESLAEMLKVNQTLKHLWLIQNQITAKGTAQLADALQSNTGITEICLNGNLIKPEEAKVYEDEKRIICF
Outline: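 PMA (20 ng/mL, 48 h)-differentiated THP1 macrophages rested 24 h in PMA-free medium, serum-starved (0.1% FBS) overnight, pretreated 1 h with compound, stimulated 45 min with C12-iE-DAP 50 ng/mL. Lysates run on 8% SDS-PAGE, immunoblotted for phospho and total RIP2, p38, JNK, ERK and IκBα.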

Nucleotide-binding oligomerization domain-containing protein 2, sequence (Q9HC29 whole entry, the tested form may be a part): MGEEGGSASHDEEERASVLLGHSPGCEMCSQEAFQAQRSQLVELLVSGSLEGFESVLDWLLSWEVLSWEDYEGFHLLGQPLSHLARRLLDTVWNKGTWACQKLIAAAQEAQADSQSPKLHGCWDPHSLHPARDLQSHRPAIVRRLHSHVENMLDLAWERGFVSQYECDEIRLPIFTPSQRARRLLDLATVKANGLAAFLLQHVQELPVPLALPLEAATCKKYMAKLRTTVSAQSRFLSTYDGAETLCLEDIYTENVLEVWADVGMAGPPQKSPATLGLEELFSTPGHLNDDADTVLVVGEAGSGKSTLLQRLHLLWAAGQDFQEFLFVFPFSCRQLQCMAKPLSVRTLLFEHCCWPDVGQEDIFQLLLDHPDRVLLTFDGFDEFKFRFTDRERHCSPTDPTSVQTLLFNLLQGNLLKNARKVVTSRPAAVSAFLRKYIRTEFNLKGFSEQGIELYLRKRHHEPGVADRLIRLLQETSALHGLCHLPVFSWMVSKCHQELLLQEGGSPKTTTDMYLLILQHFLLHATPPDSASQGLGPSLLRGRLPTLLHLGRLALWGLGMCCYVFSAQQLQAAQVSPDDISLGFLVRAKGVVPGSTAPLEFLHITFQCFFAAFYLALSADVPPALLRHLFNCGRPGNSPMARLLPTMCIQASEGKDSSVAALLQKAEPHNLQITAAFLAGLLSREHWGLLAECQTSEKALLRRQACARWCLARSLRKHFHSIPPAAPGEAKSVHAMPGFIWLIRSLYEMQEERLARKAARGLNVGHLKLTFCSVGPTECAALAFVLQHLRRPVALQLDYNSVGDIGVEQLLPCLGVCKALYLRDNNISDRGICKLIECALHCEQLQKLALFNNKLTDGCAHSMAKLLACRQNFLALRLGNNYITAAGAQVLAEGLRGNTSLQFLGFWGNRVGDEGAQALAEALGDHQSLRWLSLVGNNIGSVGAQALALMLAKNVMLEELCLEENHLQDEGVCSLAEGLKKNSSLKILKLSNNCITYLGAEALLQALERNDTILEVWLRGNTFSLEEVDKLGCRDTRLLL

CCCNC(=O)CC[C@H]1NC(=O)c2cc(Oc3cccc(N(C)C)c3)c(NC(=O)COCc3ccccc3)cc2NC1=O
inhibition [1]: Dose-dependent effect | inhibition [2]: Active

From ChEMBL document CHEMBL4014339, “Discovery of 1,4-Benzodiazepine-2,5-dione (BZD) Derivatives as Dual Nucleotide Binding Oligomerization Domain Containing 1/2 (NOD1/NOD2) Antagonists Sensitizing Paclitaxel (PTX) To Suppress Lewis Lung Carcinoma (LLC) Growth in Vivo” (J Med Chem, 2017)
